Compound activity from PubChem.
Only some compounds are listed: those with a hit (about 12% of all), similar ones and a draw of the others.
Cl transport mod: KCC2 cotransporter modulators, thallium flux, primary screen, cell-based, HEK293 KCC2, FluoZin-2 fluorescence, MLSMR. Solute carrier family 12 member 5 (Homo sapiens), Q9H2X9. KCC2 cells, thallium flux FluoZin-2 fluorescence. B-score of Tl+ flux slope (higher = more flux/activation; lower = inhibition) at 10 µM. 190,000 tested, 2.2% active. AID 1456, 2008;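 active means thallium flux slope and its plate-corrected score both differing from the plate sample mean at a set confidence after two filtering rounds, in either direction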;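 further: slope of fluorescence scaled to starting intensity during 10 to 20 s after thallium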
Target sequence (Q9H2X9 whole entry, looked up): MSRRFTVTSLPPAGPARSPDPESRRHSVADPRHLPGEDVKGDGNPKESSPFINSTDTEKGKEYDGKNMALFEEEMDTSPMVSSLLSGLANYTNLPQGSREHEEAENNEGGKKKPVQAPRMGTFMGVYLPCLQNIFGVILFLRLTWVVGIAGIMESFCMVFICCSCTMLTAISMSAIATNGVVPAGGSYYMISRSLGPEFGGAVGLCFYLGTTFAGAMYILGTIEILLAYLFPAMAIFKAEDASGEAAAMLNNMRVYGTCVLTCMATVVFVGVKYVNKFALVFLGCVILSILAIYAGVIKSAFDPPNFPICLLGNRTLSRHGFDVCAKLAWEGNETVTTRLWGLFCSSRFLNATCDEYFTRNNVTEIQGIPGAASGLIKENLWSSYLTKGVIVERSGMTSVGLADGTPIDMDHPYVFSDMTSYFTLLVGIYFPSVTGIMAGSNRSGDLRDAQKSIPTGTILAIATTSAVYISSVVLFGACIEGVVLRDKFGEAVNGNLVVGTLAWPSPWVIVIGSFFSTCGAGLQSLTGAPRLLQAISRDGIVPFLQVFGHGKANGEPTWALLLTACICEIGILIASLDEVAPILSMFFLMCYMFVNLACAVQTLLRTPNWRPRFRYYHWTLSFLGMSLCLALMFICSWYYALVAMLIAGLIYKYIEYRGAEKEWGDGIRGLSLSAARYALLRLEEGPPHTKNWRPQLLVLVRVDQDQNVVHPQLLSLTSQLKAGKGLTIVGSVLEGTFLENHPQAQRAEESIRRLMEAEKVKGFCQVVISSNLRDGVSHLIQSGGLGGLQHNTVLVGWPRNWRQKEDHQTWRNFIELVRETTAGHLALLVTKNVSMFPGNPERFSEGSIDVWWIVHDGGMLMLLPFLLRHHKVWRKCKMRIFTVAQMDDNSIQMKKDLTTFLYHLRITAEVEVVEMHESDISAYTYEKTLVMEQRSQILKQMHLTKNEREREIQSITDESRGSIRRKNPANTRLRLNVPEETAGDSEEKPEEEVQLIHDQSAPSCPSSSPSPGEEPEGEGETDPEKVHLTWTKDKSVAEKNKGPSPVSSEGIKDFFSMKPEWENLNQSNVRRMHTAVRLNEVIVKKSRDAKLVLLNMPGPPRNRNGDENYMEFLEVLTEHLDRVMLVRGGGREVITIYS
ROMK primary: ROMK potassium channel modulators, primary screen, cell-based, thallium flux, MLSMR library | AID 1918, 2009 | 130,000 tested, 2% active | Tet-inducible ROMK, thallium flux fluorescence; actives lie on both sides | ATP-sensitive inward rectifier potassium channel 1 (Homo sapiens), P48048 | B-score at 10 µM;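 active means signal ratio slope over the read window, or its plate-corrected B-score, at least 3 SD from the plate mean, either direction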;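 further: B-score of the F/F0 ratio slope over 7 to 12 s after thallium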
WT yeast gro inh: growth inhibition of WT strain, primary screen, mitochondrial fusion inhibitor project, WT and mutant strains, chemical genetic | mitochondrial fusion phenotypic screen | inhibition, % at 10 µM | 190,000 tested, 2.1% active | AID 1362, 2008; in the data active means inhibition above about 58%; tested in S. cerevisiae
Diaphorase act: compounds boosting diaphorase resazurin reduction – biochemical, uHTS, resorufin fluorescence, counter-screen for diaphorase-coupled primary assays, primary screen. Diaphorase/resazurin coupled assay, 16 min; hits give high values; 1 = vehicle wells, 0 = NADH-free wells. activation factor at 20 µM. 190,000 tested, 0.005% active. AID 1229, 2008;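 active means diaphorase activity raised at least twofold by the compound at 20 µM; inactive means activation factor below 2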
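test system = bacterial diaphorase enzyme (C. kluyveri) | quantity = enzyme 0.07 U/mL final | reagent = NADH substrate 0.114 mM plus resazurin dye 0.1 mM, final | incubation = 16 min enzyme reaction, ambient temperature | buffer or medium = HEPES pH 7.4 buffer with MgCl2 and Tween 20 | signal = fluorescence of resorufin, 544 nm excitation, 590 nm emission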
Diaphorase inh: diaphorase inhibitors and chemical oxidizers, primary screen, counter-screen for diaphorase-coupled primary assays, biochemical, uHTS, resorufin fluorescence. diaphorase resazurin-to-resorufin fluorescence, NADH, 16 min; bacterial (C. kluyveri) enzyme, not human. inhibition, % at 20 µM. AID 1217, 2008. 190,000 tested, 0.69% active;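 active means primary screen inhibition at 20 µM above a set limit, cut at about 50% in these data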
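Assay system: diaphorase enzyme from Clostridium kluyveri; Input: enzyme working solution with 0.14 U/mL diaphorase; Timing: 16 min at room temperature; Technique: resorufin fluorescence, excitation 544 nm, emission 590 nm; Benchmarks: positive control minus NADH, DMSO neutral control.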
L major viab: Leishmania major promastigote growth inhibition, primary screen; Leishmania major promastigotes, resazurin fluorescence viability; inhibition, % at 10 µM; 200,000 tested, 9% active; in the data active means inhibition above about 50%;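 further: promastigotes grown with compound for 44 hours at 28 °C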
Each line names hits and unclear results; the compound was inactive in the other large screens.

COC(=O)C1=NN(C(=O)c2cccc(Cl)c2)C(O)(C(C)(C)C)C1 (stereo not given)	Cl transport mod 51, ROMK primary 2.6
Cc1cccc(COc2ncnc3nc[nH]c23)c1	none
COc1ccc(CCNC2CCN(C)CC2)cc1OC	none
COc1ccc(C(=O)NC(CC(C)C)C(=O)O)cc1OC (stereo not given)	none
CCC(C(=O)c1ccc2ncccc2c1)c1ccccc1 (stereo not given)	none (no result: ROMK primary)
O=C(/C=C/c1ccccc1)/C=C/c1ccccc1	L major viab 100.1
Cc1ccccc1N(CC(=O)NC1CCCC1)C(=O)c1oc(C(C)(C)C)cc1C	none (no result: Cl transport mod, ROMK primary)
COc1ccc(-c2cc(C(F)(F)F)n3ncc(C(=O)Nc4c(C)n(C)n(-c5ccccc5)c4=O)c3n2)cc1	none (no result: Cl transport mod, Diaphorase act, Diaphorase inh)
CN(Cc1cn(C)nc1-c1ccc(Oc2ccccc2)cc1)Cc1cnc2ccccn12	L major viab 78
COC(=O)c1ccc(NC(=S)Nc2ccccc2)cc1	none (no result: ROMK primary)
Cn1c(N2CCOCC2)nc(-c2ccccc2)c1-c1ccccc1	none (no result: ROMK primary)
O=C(CCCCCNc1nc(=S)[nH]c2ccccc12)N1CCN(c2ccccn2)CC1	Diaphorase inh 52, L major viab 57 (no result: Cl transport mod)
Cc1cccn2c(=O)c3cc(C#N)c(=N)n(CCCN4CCOCC4)c3nc12	L major viab 89 (no result: WT yeast gro inh, Diaphorase act, Diaphorase inh)
CC(C)C1Cc2c(sc3[nH]c(=S)n(Cc4ccccc4)c(=O)c23)CO1 (stereo not given)	Cl transport mod 18.9, ROMK primary 9.34, WT yeast gro inh 60.7
N#C/C(=C\c1c[nH]c2ccccc12)c1nnc2n1CCCCC2	none (no result: ROMK primary)
CCCC1=C(C(=O)OCC)C(c2cc(Cl)cc(OC)c2OCc2ccccc2)NC(=O)N1 (stereo not given)	none (no result: Cl transport mod, ROMK primary)
Cc1ccccc1Cn1nc(C)c(NC(=O)/C=C/c2cnn(C)c2C)c1C	none
CCOC(=O)c1c(C)[nH]c(C)c1C(=O)COC(=O)c1ccccc1O	none (no result: ROMK primary)
CCCCNC(=O)CSc1nc2ccsc2c(=O)n1C1CCN(C(=O)OCC)CC1	L major viab 87.4 (no result: ROMK primary)
Cc1cc(NC(=O)CN2CCN(Cc3ccccc3)CC2)nc2c1c(=O)oc1ccccc12	none (no result: ROMK primary)
COc1ccc2nc(C)cc(SCC(=O)N/N=C/c3ccccc3)c2c1	none
COc1ccc(OC)c(CNc2nc3ccccc3n2CCN2CCCCC2)c1	L major viab 67.4
OC(CNCC1CCCO1)COc1ccc(OCC(O)CNCC2CCCO2)cc1 (stereo not given)	none (no result: ROMK primary)
Cc1cc(/C=C2/C(=O)N(C)C(=S)N2C)ccc1N1CCCC1	none
CC(C)(C)c1ccccc1OCC(=O)NCCC(=O)O	L major viab 99 (no result: Cl transport mod)
O=[N+]([O-])c1nn(-c2ccc3c(c2)OCCO3)n(O)c1=NC1CCN(Cc2ccccc2)CC1	L major viab 76
COc1cccc(OCCOCCN(C)CCO)c1	none
O=c1[nH]c(=O)n(Cc2ccco2)c2c1C(C(F)(F)F)(C(F)(F)F)N=C(CCC1CCCCC1)N2	none (no result: ROMK primary)
Cc1ccc(/C=C/C(=O)Nc2nnc(C)s2)o1	L major viab 55
CCn1c(=O)c(C(=O)CN2CCN(Cc3ccc4c(c3)OCO4)CC2)c(N)n(Cc2ccccc2)c1=O	none
O=C(N/N=C\c1ccc(-c2ccccc2[N+](=O)[O-])o1)C1COc2cc3ccccc3cc2O1 (stereo not given)	Diaphorase inh 64.4, L major viab 96.1 (no result: ROMK primary)
CC(CCc1ccccc1)NC(=O)c1ccc(C(=O)NC(C)CCc2ccccc2)cc1 (stereo not given)	none
O=C(CNC(=O)c1ccc(S(=O)(=O)N2CCCC2)cc1)N/N=C/c1ccc(Cl)cc1	L major viab 91
CCOC(=O)C1CCN(S(=O)(=O)c2c(C)n(C)c(=O)n(C)c2=O)CC1	none (no result: ROMK primary)
Cn1c(/C(C#N)=C/c2ccncc2)nc2ccccc21	ROMK primary -3.6
Cc1nn(CC(=O)Nc2cc(S(=O)(=O)N(C)C)ccc2Cl)c(C)c1[N+](=O)[O-]	L major viab 71.6 (no result: ROMK primary)
Cc1ccc(NC(=O)COC(=O)CNC(=O)c2ccco2)cc1	none
O=C1C=C(NNC(=O)c2cccnc2)CC(c2ccco2)C1 (stereo not given)	none
Cc1ccccc1C(=O)N1CCN(c2ccc(NC(=O)c3ccco3)cc2Cl)CC1	L major viab 99 (no result: ROMK primary)
COc1ccc(Cn2c(-c3ccc(C)cc3)c[n+]3ccccc23)cc1	WT yeast gro inh 59.7, L major viab 99.7 (no result: ROMK primary)
CN(/N=C/c1ccc(O)cc1O)c1ncc(C(F)(F)F)cc1Cl	none (no result: ROMK primary, WT yeast gro inh, Diaphorase act, Diaphorase inh, L major viab)
COCCn1c(SCC(=O)N2CCc3ccccc3C2)nc2cc(Cl)ccc2c1=O	L major viab 60
CCOC(=O)Cc1csc(NC(=O)c2ccc(Br)s2)n1	none (no result: ROMK primary)
N#Cc1cc2ccccc2nc1SCC(=O)Nc1ccc(S(=O)(=O)N2CCCC2)cc1	L major viab 96 (no result: Cl transport mod)
COc1ccc(C(=O)C2CCCN(Cc3c(C)[nH]c4ccccc34)C2)c(OC)c1 (stereo not given)	L major viab 97 (no result: Cl transport mod)
CCCOc1ccc(C(=O)N2CCCC2)cc1OC	none
O=C(CSc1ccccc1)NCCCN1CCOCC1	L major viab 77 (no result: Cl transport mod)
COc1ccccc1CN(Cc1ccco1)S(=O)(=O)c1ccc(-n2cnnn2)c(OC)c1	L major viab 73
COc1ccc2nc(SCC(=O)Nc3ccc(S(=O)(=O)N4CCCC4)cc3)c(C#N)cc2c1	L major viab 90 (no result: ROMK primary)
COC(=O)c1cc2occc2n1Cc1ccc(Cl)cc1	L major viab 56
COCCNC(=S)NCCc1ccc(Cl)cc1Cl	WT yeast gro inh 70
O=C(OCCN1CCOCC1)c1ccc(OCCN2CCOCC2)cc1	none
O=C1CC(c2ccccc2)CC2=C1CN(C1CCCCC1)CN2 (stereo not given)	L major viab 82 (no result: ROMK primary)
CCn1nc([N+](=O)[O-])c(C(C#N)c2nc3cc(C(F)(F)F)ccc3s2)c(Cl)c1=O (stereo not given)	Cl transport mod -5.7, ROMK primary -5
COc1ccc(OC)c(NC(=O)C2CCN(C(=O)c3cccs3)CC2)c1	none
O=S(=O)(CCN1CCN(C(c2ccccc2)c2ccccc2)CC1)C(F)(F)F	none (no result: ROMK primary)
Cc1ccccc1NC(=S)NC(=O)c1cncc(Br)c1	Cl transport mod 29.4
Cc1nonc1C1CCCN1Cc1cn[nH]c1-c1ccc(-c2ccccc2)cc1 (stereo not given)	WT yeast gro inh 58
COc1ccccc1OCC(=O)Nc1cc(S(=O)(=O)N2CCCCC2)ccc1N1CCCCC1	L major viab 98
O=[N+]([O-])c1cc(-c2nc3nc4ccccc4nc3n2CCc2ccccc2)cc([N+](=O)[O-])c1	L major viab 61
